In ChEMBL document CHEMBL4145477, “Inhibitor of the human telomerase reverse trancriptase (hTERT) gene promoter induces cell apoptosis via a mitochondrial-dependent pathway” (Eur J Med Chem, 2018):
The source made the active and inactive calls.

What was measured:
HeLa [1] = assay: Induction of apoptosis in human HeLa cells assessed as late apoptotic cells at 5 uM after 48 hrs by Annexin V-FITC/propidium iodide staining-based flow cytometric analysis (reference value: 15%); format: functional
[2] = (§1) Inhibition of human TERT promoter activity expressed in human HeLa cells after 24 hrs by luciferase reporter gene assay; format: cell-based
Method in brief: (§2)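 HeLa cells co-transfected with hTERT promoter–luciferase (P-3996) or pGL2 vector plus pCMV-β-gal. Replated at 5×10^3/well, then treated 24 h in DMEM with 3% FBS at 1–16 µM. Luciferase normalized to β-galactosidase and expressed as fold of 0.1% DMSO control. Three repeats.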

HeLa [3] = assay: Induction of apoptosis in human HeLa cells assessed as increase in cleaved caspase-3 levels at 5 uM after 24 hrs by Western blot analysis; format: functional, cell-based
Method in brief: (§3)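 Treated cells lysed in ice-cold Tris-HCl pH 7.5/NaCl/NP-40 buffer with protease inhibitors. Equal protein separated by SDS-PAGE and transferred to nitrocellulose. Blocked in 5% milk in PBST, primary antibodies overnight at 4 °C, secondary 1 h at room temperature, infrared imaging. β-actin probed alongside.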

HeLa [4] = assay: Antiproliferative activity against human HeLa cells at 5 uM by MTT assay; format: functional, cell-based; settings: TDE = time-dependent effect
Method in brief: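 HeLa cells seeded 5,000/well in triplicate, exposed to 5 µM for 24 or 48 h. MTT added at 0.5 mg/ml final for 4 h at 37 °C in the dark. Formazan dissolved in DMSO and read at 570 nm. Three independent experiments.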

HeLa [5] = assay: Induction of apoptosis in human HeLa cells assessed as viable cells at 5 uM after 48 hrs by Annexin V-FITC/propidium iodide staining-based flow cytometric analysis (reference value: 74%); format: functional; settings: read-out: Activity
HeLa [6] = assay: Induction of apoptosis in human HeLa cells assessed as increase in cleaved caspase-9 levels at 5 uM after 24 hrs by Western blot analysis; format: functional, cell-based; method in brief: as §3
HeLa [7] = assay: Induction of apoptosis in human HeLa cells assessed as chromatin condensation at 5 uM after 48 hrs by DAPI staining-based fluorescence microscopic analysis; format: functional, cell-based
Method in brief: (§4)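 Cells fixed in 5% paraformaldehyde and permeabilized with 0.1% Triton X-100 in PBS. Stained 10 min with DAPI (1 µg/mL) and examined by fluorescence microscopy. Nuclei with chromatin condensation and fragmentation scored apoptotic.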

HeLa [8] = assay: Inhibition of TERT promoter activity in human HeLa cells assessed as decrease in relative length of telomeres treated up to 22 generations by Q-PCR analysis; format: cell-based
Method in brief: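 HeLa cells cultured with compound or DMSO for 22 generations. Telomere length measured by qPCR as telomere/36B4 single-copy gene (T/S) ratio relative to a reference DNA. Samples run in duplicate, threshold 0.5.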

HeLa [9] = assay: Inhibition of colony formation in human HeLa cells at 5 uM after 3 weeks; format: functional, cell-based
Method in brief: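 HeLa cells treated with 5 µM and grown 3 weeks. Colonies photographed and colony-formation efficiency quantified.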

HeLa [10] = assay: Induction of apoptosis in human HeLa cells assessed as necrotic cells at 5 uM after 48 hrs by Annexin V-FITC/propidium iodide staining-based flow cytometric analysis (reference value: 1.5%); format: functional
HeLa [11] = assay: Induction of apoptosis in human HeLa cells assessed as cell shrinkage at 5 uM after 48 hrs by DAPI staining-based fluorescence microscopic analysis; format: functional; method in brief: as §4
HeLa [12] = assay: Induction of apoptosis in human HeLa cells assessed as early apoptotic cells at 5 uM after 48 hrs by Annexin V-FITC/propidium iodide staining-based flow cytometric analysis (reference value: 9.5%); format: functional
HeLa [13] = assay: Induction of apoptosis in human HeLa cells assessed as decrease in Bcl-2 levels at 5 uM after 24 hrs by Western blot analysis; format: functional, cell-based; method in brief: as §3
HeLa [14] = assay: Induction of apoptosis in human HeLa cells assessed as increase in Bax levels at 5 uM after 24 hrs by Western blot analysis; format: functional, cell-based; method in brief: as §3
L02 = assay: Antiproliferative activity against human LO2 cells at 1 to 16 uM after 48 hrs by MTT assay; format: cell-based; settings: l02, 48 h
Method in brief: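 L02 cells given 1, 2, 4, 8 and 16 µM for 48 h. Seeded 5,000/well in triplicate. MTT 0.5 mg/ml final, 4 h at 37 °C in the dark, DMSO solubilization, absorbance at 570 nm. Three independent experiments. IC50 from probit regression of relative absorbance.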

HeLa [15] = assay: as §1; format: cell-based; method in brief: as §2

For `O=C1/C(=N\O)c2c(-c3ccc(C(F)(F)F)cc3)cccc2N1Cc1ccc(Cl)cc1`, the Activity (HeLa [1]) was 29.1%, the EC50 [2] was 5 µM and the Activity (HeLa [3]) was “Active”. For the same molecule, the Activity (HeLa [4]) was “Tde”, the viability at 5 µM (HeLa [5]) was 38% and the Activity (HeLa [6]) was “Active”. For the same molecule, the Activity (HeLa [7]) was “Active”, the inhibition (HeLa [8]) was “Active” and the inhibition (HeLa [9]) was “Active”. For the same molecule, the Activity (HeLa [10]) was 2.2%, the Activity (HeLa [11]) was “Active” and the Activity (HeLa [12]) was 30.6%. The Activity (HeLa [13]) was “Active”, the Activity (HeLa [14]) was “Active” and the Activity (L02) was “Non-Toxic”.
`O=C1/C(=N\O)c2c(Br)cccc2N1Cc1ccc(Cl)cc1` gave an EC50 [2] of 6 µM.
In the case of `COc1ccc(-c2cccc3c2/C(=N/O)C(=O)N3Cc2ccc(Cl)cc2)cc1`, the EC50 [2] is reported as 12 µM.
`O=C1/C(=N\O)c2c(Cl)cccc2N1Cc1ccc(Cl)cc1` showed an EC50 [2] of 13 µM.
In the case of `O=C1/C(=N\O)c2c(I)cccc2N1Cc1ccc(Cl)cc1`, the inhibition (HeLa [15]) is reported as “Dose-dependent effect” and the EC50 [2] is reported as 14 µM.
